Blank lines part the entries; values can stand above or below the molecule they belong to. Calls of active or inactive are those of the source. The calls are words filed in the database; no cut-off is given here.
Legend:
[1] = Inhibition of CDK4/Cyclin D
[2] = target: Cyclin-dependent kinase 2 (Homo sapiens, UniProt P24941); test: Inhibition of CDK2/Cyclin A
[3] = target: Cyclin-dependent kinase 1/cyclin B1 (Homo sapiens, UniProt P06493); test: Inhibition of CDK1/Cyclin B; type: protein-complex assay
Chain of Cyclin-dependent kinase 1/cyclin B1 (P06493 whole entry): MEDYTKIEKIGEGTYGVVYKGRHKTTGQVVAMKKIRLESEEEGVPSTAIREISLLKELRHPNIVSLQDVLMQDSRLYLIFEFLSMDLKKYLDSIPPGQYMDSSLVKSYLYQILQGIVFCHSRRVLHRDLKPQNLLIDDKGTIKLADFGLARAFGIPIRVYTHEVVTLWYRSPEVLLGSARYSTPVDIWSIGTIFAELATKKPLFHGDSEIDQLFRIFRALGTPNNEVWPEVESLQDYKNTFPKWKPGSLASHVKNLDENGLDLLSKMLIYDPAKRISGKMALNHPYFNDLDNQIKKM
Chain of Cyclin-dependent kinase 1/cyclin B1 (P14635 whole entry, further chain): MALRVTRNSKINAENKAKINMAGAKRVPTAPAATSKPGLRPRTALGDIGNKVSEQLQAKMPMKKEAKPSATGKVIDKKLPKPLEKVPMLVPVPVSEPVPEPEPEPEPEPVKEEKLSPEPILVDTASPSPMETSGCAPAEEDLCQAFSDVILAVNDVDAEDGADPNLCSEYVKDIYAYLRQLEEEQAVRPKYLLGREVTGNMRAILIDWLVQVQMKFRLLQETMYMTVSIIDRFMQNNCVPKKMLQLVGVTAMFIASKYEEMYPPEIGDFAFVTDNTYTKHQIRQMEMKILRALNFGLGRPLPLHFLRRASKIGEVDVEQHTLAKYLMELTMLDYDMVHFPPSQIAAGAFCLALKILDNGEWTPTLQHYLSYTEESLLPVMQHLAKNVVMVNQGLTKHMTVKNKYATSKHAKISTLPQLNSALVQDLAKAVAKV

HCT-15 = test: Cytotoxicity against human HCT15 cells after 48 hrs by sulforhodamine B assay; type: functional
How it was run: (§1)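 NCI human tumor panel. Cells in RPMI 1640 with 5% FBS and 2 mM L-glutamine, 5000–40,000 cells/well by growth characteristics, 24 h preincubation at 37 °C. Compound added at time zero at five 10-fold dilutions, top concentration agent-dependent. Incubated 48 h (5% CO2, 100% humidity), then sulforhodamine B stain and plate-reader OD. GI50 and TGI are the concentrations giving 50% and total growth inhibition, in µM.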

CCRF-CEM = test: Cytotoxicity against human CCRF-CEM cells after 48 hrs by sulforhodamine B assay; type: functional; how it was run: as §1
UACC-62 = test: Cytotoxicity against human UACC62 cells after 48 hrs by sulforhodamine B assay; type: functional; how it was run: as §1
LOX IMVI = test: Cytotoxicity against human LOXIMVI cells after 48 hrs by sulforhodamine B assay; type: functional; how it was run: as §1
SF-539 = test: Cytotoxicity against human SF539 cells after 48 hrs by sulforhodamine B assay; type: functional; how it was run: as §1
NCI-H226 = test: Cytotoxicity against human NCI-H226 cells after 48 hrs by sulforhodamine B assay; type: functional; conditions: NCI-H226, 48 h; how it was run: as §1
A498 = test: Cytotoxicity against human A498 cells after 48 hrs by sulforhodamine B assay; type: functional; how it was run: as §1
HOP-62 = test: Cytotoxicity against human HOP62 cells after 48 hrs by sulforhodamine B assay; type: functional; how it was run: as §1
HCT-116 = test: Cytotoxicity against human HCT116 cells after 48 hrs by sulforhodamine B assay; type: functional; conditions: HCT-116, 48 h; how it was run: as §1
ACHN = test: Cytotoxicity against human ACHN cells after 48 hrs by sulforhodamine B assay; type: functional; how it was run: as §1
KM12 = test: Cytotoxicity against human KM12 cells after 48 hrs by sulforhodamine B assay; type: functional; conditions: KM12, 48 h; how it was run: as §1
HCC 2998 = test: Cytotoxicity against human HCC2998 cells after 48 hrs by sulforhodamine B assay; type: functional; how it was run: as §1
CAKI-1 = test: Cytotoxicity against human Caki1 cells after 48 hrs by sulforhodamine B assay; type: functional; conditions: CAKI-1, 48 h; how it was run: as §1
OVCAR-3 = test: Cytotoxicity against human OVCAR-3 cells after 48 hrs by sulforhodamine B assay; type: functional; how it was run: as §1
SNB-75 = test: Cytotoxicity against human SNB75 cells after 48 hrs by sulforhodamine B assay; type: functional; how it was run: as §1
OVCAR-4 = test: Cytotoxicity against human OVCAR4 cells after 48 hrs by sulforhodamine B assay; type: functional; how it was run: as §1
TK-10 = test: Cytotoxicity against human TK10 cells after 48 hrs by sulforhodamine B assay; type: functional; how it was run: as §1
MCF7 [4] = test: Antitumor activity against human MCF7 cells assessed as cell growth at 10 uM after 48 hrs by sulforhodamine B assay; type: functional; conditions: MCF7, 48 h, read-out: Activity
How it was run: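 NCI primary screen, single concentration 10^-5 M against MCF7, NCI-H460 and SF-268. Cells in RPMI 1640 with 5% FBS and 2 mM L-glutamine, seeded at 5000–40,000 cells/well by cell type, preincubated 24 h at 37 °C. Compound added at time zero, then 48 h incubation (5% CO2, 100% humidity). Growth read by sulforhodamine B optical density, reported as growth percentage.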

SR = test: Cytotoxicity against human SR cells after 48 hrs by sulforhodamine B assay; type: functional; how it was run: as §1
HOP-92 = test: Cytotoxicity against human HOP92 cells after 48 hrs by sulforhodamine B assay; type: functional; how it was run: as §1
BT-549 = test: Cytotoxicity against human BT549 cells after 48 hrs by sulforhodamine B assay; type: functional; how it was run: as §1
SF-268 = test: Cytotoxicity against human SF268 cells after 48 hrs by sulforhodamine B assay; type: functional; how it was run: as §1
MCF7 [5] = test: Cytotoxicity against human MCF7 cells after 48 hrs by sulforhodamine B assay; type: functional; how it was run: as §1
Hs-578T = test: Cytotoxicity against human Hs 578T cells after 48 hrs by sulforhodamine B assay; type: functional; how it was run: as §1
NCI-H322M = test: Cytotoxicity against human NCI-H322M cells after 48 hrs by sulforhodamine B assay; type: functional; how it was run: as §1

Compound: S=c1[nH]c(=S)c2c(Cc3nn4c(COc5ccc(Cl)cc5)nnc4s3)n[nH]c2[nH]1
- IC50 [1]: > 48 µM
- IC50 [2]: 37 µM
- IC50 [3]: 29 µM

Compound: S=c1[nH]c(=S)c2c(Cc3nn4c(Cc5ccccc5)nnc4s3)n[nH]c2[nH]1
- IC50 [1]: > 48 µM
- IC50 [2]: 24 µM
- IC50 [3]: 14 µM

Compound: CCSc1nn2c(COc3ccc(Cl)cc3)nnc2s1
- IC50 [1]: > 120 µM
- IC50 [2]: 24 µM
- IC50 [3]: > 48 µM

Compound: NNc1nn2c(COc3ccc(Cl)cc3)nnc2s1
- IC50 [1]: > 120 µM
- IC50 [2]: 15 µM
- IC50 [3]: 28 µM

Compound: CCSc1nn2c(Cc3ccccc3)nnc2s1
- IC50 [1]: > 48 µM
- IC50 [2]: 24 µM
- IC50 [3]: > 120 µM

Compound: Cc1nnc2sc(NN)nn12
- IC50 [1]: > 120 µM
- IC50 [2]: 11 µM
- IC50 [3]: 22 µM

Now from value to molecule, other results behind:

- IC50 [1]: > 48 µM
- IC50 [2]: > 28 µM
- IC50 [3]: > 120 µM
Compound: NNc1nn2c(Cc3ccccc3)nnc2s1

- IC50 [1]: 10 µM
- IC50 [2]: 24 µM
- IC50 [3]: > 48 µM
Compound: Cc1nnc2sc(Cc3n[nH]c4[nH]c(=S)[nH]c(=S)c34)nn12

- IC50 [1]: 37 µM
- IC50 [2]: 23 µM
- IC50 [3]: 25 µM
Compound: Sc1nn2c(Cc3ccccc3)nnc2s1

- IC50 [1]: 23 µM
- IC50 [2]: 6.8 µM
- IC50 [3]: 19 µM
Compound: Cc1nnc2sc(S)nn12

- IC50 [1]: 25 µM
- IC50 [2]: 15 µM
- IC50 [3]: 5.3 µM
Compound: c1ccc(Cc2nnc3sc(SSc4nn5c(Cc6ccccc6)nnc5s4)nn23)cc1

- IC50 [1]: 12 µM
- IC50 [2]: 0.25 µM
- IC50 [3]: 12 µM
Compound: Cc1nnc2sc(Cc3sc(N)nc3O)nn12
- pGI50 (HCT-15): inactive
- pGI50 (CCRF-CEM): inactive
- pGI50 (UACC-62): inactive
- pGI50 (LOX IMVI): inactive
- pGI50 (SF-539): inactive
- GI50 (NCI-H226): 77.6 µM
- pGI50 (A498): inactive
- pGI50 (HOP-62): inactive
- GI50 (HCT-116): 83.2 µM
- pGI50 (ACHN): inactive
- GI50 (KM12): 97.7 µM
- pGI50 (HCC 2998): inactive
- GI50 (CAKI-1): 63.1 µM
- pGI50 (OVCAR-3): inactive
- pGI50 (SNB-75): inactive
- pGI50 (OVCAR-4): inactive
- pGI50 (TK-10): inactive
- growth at 10 µM (MCF7 [4]): 130%
- pGI50 (SR): inactive
- pGI50 (HOP-92): inactive
- pGI50 (BT-549): inactive
- pGI50 (SF-268): inactive
- pGI50 (MCF7 [5]): inactive
- pGI50 (Hs-578T): inactive
- GI50 (NCI-H322M): 87.1 µM

From ChEMBL document CHEMBL1152892, “Synthesis and biological evaluation of 3,6-disubstituted [1,2,4]triazolo[3,4-b][1,3,4]thiadiazole derivatives as a novel class of potential anti-tumor agents” (Eur J Med Chem, 2009)
